From ChEMBL document CHEMBL1141001, “Synthesis of trans-caffeate analogues and their bioactivities against HIV-1 integrase and cancer cell lines” (Bioorg Med Chem Lett, 2008) come the findings set out here.

Assay [1] concerns the target Human immunodeficiency virus type 1 integrase (Human immunodeficiency virus 1, UniProt Q7ZJM1). The assay is described as follows: Inhibition of HIV1 integrase by ELISA. An outline of the steps:
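HIV-1 integrase activity was read out by ELISA, and inhibition was expressed as an IC50.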
For orientation: ELISA stands for enzyme-linked immunosorbent assay.

Assay [2] has as its system BEL-7404 (Homo sapiens). The assay is described as follows: Cytotoxicity against human BEL-7404 cells by MTT assay. A general note: Tetrazolium assays rely on reduction of a dye to a coloured formazan, in cell work by metabolically active cells.
Assay [3] in a line: Cytotoxicity against human BCG823 cells by MTT assay. The assay is classed as functional, cell-based.
Assay [4] concerns A549. The assay is described as follows: Cytotoxicity against human A549 cells by MTT assay. The class given is functional, cell-based.
For assay [5], the system named is MCF7. Put plainly: Cytotoxicity against human MCF7 cells by MTT assay. The assay is classed as functional, cell-based.

For orientation: IC50 means the concentration that inhibits the measured activity by half.

Chain of Human immunodeficiency virus type 1 integrase (Q7ZJM1 whole entry): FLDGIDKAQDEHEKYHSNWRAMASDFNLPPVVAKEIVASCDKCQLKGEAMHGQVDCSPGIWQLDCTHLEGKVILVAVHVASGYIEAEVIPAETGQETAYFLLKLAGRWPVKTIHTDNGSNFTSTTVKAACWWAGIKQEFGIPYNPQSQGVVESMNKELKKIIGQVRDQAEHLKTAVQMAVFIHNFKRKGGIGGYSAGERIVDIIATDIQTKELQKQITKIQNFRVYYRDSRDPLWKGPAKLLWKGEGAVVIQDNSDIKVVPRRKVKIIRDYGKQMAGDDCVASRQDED

On to `CCCCCCCOC(=O)/C=C/c1ccc(O)c(O)c1`, for which the 50% inhibitory concentration (IC50) in assay [1] is > 100 µM.

Compound `O=C(O)/C=C/c1cc(O)c(O)c([N+](=O)[O-])c1` came in with an IC50 in assay [1] of 26.8 µM.

Consider `O=C(O)/C=C/c1ccc(O)c(O)c1[N+](=O)[O-]`, for which, in assay [1], the IC50 is > 100 µM.

For `CCCOC(=O)/C=C/c1ccc(O)c(O)c1`, the IC50 in assay [1] was > 100 µM.

As for `COc1cc(/C=C/C(=O)OC2CC3CCC2(C)C3(C)C)cc(Cl)c1O` (stereo not drawn), in assay [1], the half-maximal inhibitory concentration (IC50) is > 100 µM.

For the compound `COc1cc(/C=C/C(=O)O)cc(Br)c1O`, in assay [1], the IC50 was > 100 µM.

With `COc1c(O)ccc(/C=C/C(=O)O)c1[N+](=O)[O-]`, the IC50 in assay [1] is > 100 µM.

Turning to `CCCCCCCCOC(=O)/C=C/c1ccc(O)c(O)c1`, the IC50 in assay [1] was > 100 µM.

Take `CCC(C)OC(=O)/C=C/c1ccc(O)c(O)c1` (stereo not drawn): the concentration for half-maximal inhibition (IC50) in assay [1] is > 100 µM.

As to `CC(C)(C)OC(=O)/C=C/c1ccc(O)c(O)c1`, the IC50 in assay [1] was > 100 µM.

Consider `CCCCCCC(C)OC(=O)/C=C/c1ccc(O)c(O)c1` (stereo not drawn), for which the IC50 in assay [1] was > 100 µM.

For the compound `CCCCCCCCCCCCCCCCCCOC(=O)/C=C/c1ccc(O)c(O)c1`, the IC50 in assay [1] is > 100 µM.

Regarding `O=C(/C=C/c1ccc(O)c(O)c1)Oc1ccccc1`, the IC50 in assay [1] was > 100 µM; in assay [2], 44.3 µM; in assay [3] it was 56.6 µM; in assay [4], 75.9 µM; in assay [5], 5.9 µM.

As to `O=C(/C=C/c1ccc(O)c(O)c1)OC1CCCCC1`, the half-maximal inhibitory concentration (IC50) in assay [1] is > 100 µM; in assay [2] it was 15.5 µM; in assay [3], 97.6 µM; in assay [4], 89.3 µM; in assay [5], 30.3 µM.

On to `COc1c(O)ccc(/C=C/C(=O)OCCc2ccccc2)c1[N+](=O)[O-]`, for which the 50% inhibitory concentration (IC50) in assay [1] was > 100 µM.

`COc1c(O)ccc(/C=C/C(=O)OC2CC3CCC2(C)C3(C)C)c1[N+](=O)[O-]` (stereo not drawn): the IC50 in assay [1] is > 100 µM; in assay [2] it was 6.6 µM; in assay [3], 32.1 µM; in assay [4], 21.1 µM; in assay [5], 62.3 µM.

For `COc1cc(/C=C/C(=O)O)cc([N+](=O)[O-])c1O`, the 50% inhibitory concentration (IC50) in assay [1] was > 100 µM.

With `COc1cc(/C=C/C(=O)OCCc2ccccc2)cc([N+](=O)[O-])c1O`, the IC50 in assay [1] is > 100 µM; in assay [2] it was > 300 µM; in assay [3] it was > 300 µM; in assay [4] it was > 300 µM; in assay [5] it was > 300 µM.

In the case of `COc1cc(/C=C/C(=O)OC2CC3CCC2(C)C3(C)C)cc([N+](=O)[O-])c1O` (stereo not drawn), in assay [1], the IC50 was > 100 µM.

Take `COc1cc(/C=C/C(=O)O)cc(Cl)c1O`: the half-maximal inhibitory concentration (IC50) in assay [1] was > 100 µM.

As to `COc1cc(/C=C/C(=O)OCCc2ccccc2)cc(Cl)c1O`, in assay [1], the IC50 was > 100 µM.

`COc1cc(/C=C/C(=O)OCCc2ccccc2)cc(Br)c1O`: the IC50 in assay [1] was > 100 µM; in assay [2] it was > 300 µM; in assay [3] it was > 300 µM; in assay [4], > 300 µM; in assay [5], > 300 µM.

Turning to `COc1cc(/C=C/C(=O)OC2CC3CCC2(C)C3(C)C)cc(Br)c1O` (stereo not drawn), the IC50 in assay [1] is > 100 µM.

Turning to `CC(C)(COC(=O)/C=C/c1ccc(O)c(O)c1)[N+](=O)[O-]`, the IC50 in assay [1] was > 100 µM.

Consider `O=C(/C=C/c1cc(O)c(O)c([N+](=O)[O-])c1)OCCc1ccccc1`, for which the concentration for half-maximal inhibition (IC50) in assay [1] turned out to be 25 µM; in assay [2] it was 59.7 µM; in assay [3] it was 22.9 µM; in assay [4], 11.4 µM; in assay [5], 12.3 µM.

As for `CC(C)OC(=O)/C=C/c1ccc(O)c(O)c1`, the concentration for half-maximal inhibition (IC50) in assay [1] was > 100 µM.

`C=CCOC(=O)/C=C/c1ccc(O)c(O)c1`: the IC50 in assay [1] was > 100 µM.

`C#CCOC(=O)/C=C/c1ccc(O)c(O)c1`: in assay [1], the IC50 was > 100 µM.

As for `O=C(/C=C/c1ccc(O)c(O)c1[N+](=O)[O-])OCCc1ccccc1`, the IC50 in assay [1] was > 100 µM; in assay [2], 10.2 µM; in assay [3] it was 27.8 µM; in assay [4] it was 8.7 µM; in assay [5], 28.8 µM.

Turning to `CC1(C)C2CCC1(C)C(OC(=O)/C=C/c1ccc(O)c(O)c1[N+](=O)[O-])C2` (stereo not drawn), the IC50 in assay [1] amounted to 13.5 µM; in assay [2], 28.7 µM; in assay [3], 117 µM; in assay [4], 52.9 µM; in assay [5], 40.7 µM.

With `O=C(/C=C/c1ccc(O)c(O)c1)Oc1ccc2ccccc2c1`, the half-maximal inhibitory concentration (IC50) is > 100 µM in assay [1]; 58.1 µM in assay [2]; 59.8 µM in assay [3]; 50 µM in assay [4]; 12.8 µM in assay [5].

For `CC1(C)C2CCC1(C)C(OC(=O)/C=C/c1ccc(O)c(O)c1)C2` (stereo not drawn), the half-inhibitory concentration (IC50) was 19.9 µM in assay [1]; 28.2 µM in assay [2]; 101 µM in assay [3]; 19.5 µM in assay [4]; > 300 µM in assay [5].

Regarding `CC1(C)C2CCC1(C)C(OC(=O)/C=C/c1cc(O)c(O)c([N+](=O)[O-])c1)C2` (stereo not drawn), in assay [1], the half-maximal inhibitory concentration (IC50) is > 100 µM.

As to `O=C(/C=C/c1ccc(O)c(O)c1)OCc1ccccc1` [BENZYL CAFFEATE], the IC50 in assay [1] was > 100 µM; in assay [2], 17.4 µM; in assay [3], 48.1 µM; in assay [4], 27.3 µM; in assay [5], 14.1 µM.

As to `CCCCOC(=O)/C=C/c1ccc(O)c(O)c1` [BUTYL CAFFEATE], the IC50 in assay [1] is > 100 µM.

`O=C(/C=C/c1ccc(O)c(O)c1)OCCc1ccccc1` [CAFFEIC ACID PHENETHYL ESTER]: the half-inhibitory concentration (IC50) in assay [1] is > 100 µM; in assay [2], 5.5 µM; in assay [3], 44.6 µM; in assay [4], 83.6 µM; in assay [5], 26.7 µM.

Regarding `O=C(O)/C=C/c1ccc(O)c(O)c1` [CAFFEIC ACID], the half-inhibitory concentration (IC50) in assay [1] was > 100 µM.

In the case of `CCOC(=O)/C=C/c1ccc(O)c(O)c1` [ETHYL CAFFEATE], the concentration for half-maximal inhibition (IC50) in assay [1] was > 100 µM.

On to `COc1cc(/C=C/C(=O)O)ccc1O` [FERULATE], for which the concentration for half-maximal inhibition (IC50) in assay [1] is > 100 µM.

On to `COC(=O)/C=C/c1ccc(O)c(O)c1` [METHYLCAFFEATE], for which the IC50 in assay [1] is > 100 µM.
